In ChEMBL document CHEMBL3112420, “Discovery of 8-cyclopentyl-2-[4-(4-methyl-piperazin-1-yl)-phenylamino]-7-oxo-7,8-dihydro-pyrido[2,3-d]pyrimidine-6-carbonitrile (7x) as a potent inhibitor of cyclin-dependent kinase 4 (CDK4) and AMPK-related kinase 5 (ARK5)” (J Med Chem, 2014):
Calls of active or inactive are those of the source. The rule behind the calls is not given here.

How the values were obtained:
[1] = Toxicity in CD-1 mouse […] assessed as survival rate at 200 mg/kg, ip administered for 5 days measured after 10 days; format: organism-based; parameters: dose 200 mg/kg, route intraperitoneal; conditions: in vivo
Method in brief: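 Female CD-1 mice (n=3) were given 200 mg/kg ip on 5 consecutive days. They were then monitored for signs of toxicity, with survival followed beyond 10 days after injection. This came after an initial single-dose test at 100 or 200 mg/kg ip with 7-day monitoring.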

[2] = biological target: Cyclin-dependent kinase 4/cyclin D1 (Homo sapiens) (UniProt P11802+P24385); assay: Inhibition of recombinant CDK4/cyclinD1 in human MCF7 cells assessed as inhibition of retinoblastoma phosphorylation at Ser780 at 0.5 to 5 uM after 24 hrs by Western blotting analysis; format: cell-based
Method in brief: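 Breast carcinoma cells were given increasing concentrations for 24 h. Total lysates (100 μg, 10% SDS-PAGE) were immunoblotted with antibodies against Ser780-phosphorylated and non-phosphorylated RB. Bands were read on an infrared scanning system.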

[3] = biological target: Platelet-derived growth factor receptor beta (Homo sapiens, UniProt P09619); assay: Inhibition of PDGFRbeta (unknown origin)
[4] = biological target: Tyrosine-protein kinase Fyn (Homo sapiens, UniProt P06241); assay: Inhibition of FYN (unknown origin)
[5] = test system: 2008; assay: Cytotoxicity against human 2008 cells after 96 hrs by Cell-Titer Blue assay; format: functional; conditions: Homo sapiens, 2008, 96 h
[6] = test system: MDA-MB-157; assay: Cytotoxicity against human MDA-MB-157 cells after 96 hrs by Cell-Titer Blue assay; format: functional; conditions: MDA-MB-157, 96 h
[7] = test system: MDA-MB-468; assay: Cytotoxicity against human MDA-MB-468 cells after 96 hrs by Cell-Titer Blue assay; format: functional; conditions: MDA-MB-468, 96 h
[8] = Cytotoxicity against human SNU449 cells after 96 hrs by Cell-Titer Blue assay; format: functional; conditions: SNU-449, 96 h
[9] = Cytotoxicity against human U266 cells after 96 hrs by Cell-Titer Blue assay; format: functional; conditions: U-266, 96 h
[10] = Cytotoxicity against human U87 cells after 96 hrs by Cell-Titer Blue assay; format: functional, U-87MG ATCC; conditions: U-87 MG
[11] = test system: NCI-N87; assay: Cytotoxicity against human NCI-N87 cells after 96 hrs by Cell-Titer Blue assay; format: functional; conditions: NCI-N87, 96 h
[12] = test system: DU-145; assay: Cytotoxicity against human DU145 cells after 96 hrs by Cell-Titer Blue assay; format: functional, cell-based; conditions: DU-145, 96 h
[13] = biological target: Cyclin-dependent kinase 4/cyclin D1 (Homo sapiens, UniProt P11802); assay: Inhibition of CDK4/cyclinD1 (unknown origin); format: protein-complex assay
Cyclin-dependent kinase 4/cyclin D1, sequence (P11802 whole entry): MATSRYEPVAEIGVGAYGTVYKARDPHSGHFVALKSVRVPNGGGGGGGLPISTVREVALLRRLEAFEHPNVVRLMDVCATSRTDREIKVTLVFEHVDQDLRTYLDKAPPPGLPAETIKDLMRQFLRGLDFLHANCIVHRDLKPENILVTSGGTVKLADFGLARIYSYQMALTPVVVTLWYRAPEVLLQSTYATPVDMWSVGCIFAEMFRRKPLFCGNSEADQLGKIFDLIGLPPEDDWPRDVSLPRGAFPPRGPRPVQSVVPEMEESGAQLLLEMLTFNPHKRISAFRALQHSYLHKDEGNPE
Cyclin-dependent kinase 4/cyclin D1, sequence (P24385 whole entry, further chain): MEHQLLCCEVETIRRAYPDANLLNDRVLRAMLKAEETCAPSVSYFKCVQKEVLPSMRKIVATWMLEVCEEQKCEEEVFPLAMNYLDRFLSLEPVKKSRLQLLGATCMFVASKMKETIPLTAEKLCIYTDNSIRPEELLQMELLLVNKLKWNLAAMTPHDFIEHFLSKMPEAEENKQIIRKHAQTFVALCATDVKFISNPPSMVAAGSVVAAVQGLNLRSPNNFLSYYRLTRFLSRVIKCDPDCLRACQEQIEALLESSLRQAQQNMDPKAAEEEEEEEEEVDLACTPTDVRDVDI

Platelet-derived growth factor receptor beta, sequence (P09619 whole entry): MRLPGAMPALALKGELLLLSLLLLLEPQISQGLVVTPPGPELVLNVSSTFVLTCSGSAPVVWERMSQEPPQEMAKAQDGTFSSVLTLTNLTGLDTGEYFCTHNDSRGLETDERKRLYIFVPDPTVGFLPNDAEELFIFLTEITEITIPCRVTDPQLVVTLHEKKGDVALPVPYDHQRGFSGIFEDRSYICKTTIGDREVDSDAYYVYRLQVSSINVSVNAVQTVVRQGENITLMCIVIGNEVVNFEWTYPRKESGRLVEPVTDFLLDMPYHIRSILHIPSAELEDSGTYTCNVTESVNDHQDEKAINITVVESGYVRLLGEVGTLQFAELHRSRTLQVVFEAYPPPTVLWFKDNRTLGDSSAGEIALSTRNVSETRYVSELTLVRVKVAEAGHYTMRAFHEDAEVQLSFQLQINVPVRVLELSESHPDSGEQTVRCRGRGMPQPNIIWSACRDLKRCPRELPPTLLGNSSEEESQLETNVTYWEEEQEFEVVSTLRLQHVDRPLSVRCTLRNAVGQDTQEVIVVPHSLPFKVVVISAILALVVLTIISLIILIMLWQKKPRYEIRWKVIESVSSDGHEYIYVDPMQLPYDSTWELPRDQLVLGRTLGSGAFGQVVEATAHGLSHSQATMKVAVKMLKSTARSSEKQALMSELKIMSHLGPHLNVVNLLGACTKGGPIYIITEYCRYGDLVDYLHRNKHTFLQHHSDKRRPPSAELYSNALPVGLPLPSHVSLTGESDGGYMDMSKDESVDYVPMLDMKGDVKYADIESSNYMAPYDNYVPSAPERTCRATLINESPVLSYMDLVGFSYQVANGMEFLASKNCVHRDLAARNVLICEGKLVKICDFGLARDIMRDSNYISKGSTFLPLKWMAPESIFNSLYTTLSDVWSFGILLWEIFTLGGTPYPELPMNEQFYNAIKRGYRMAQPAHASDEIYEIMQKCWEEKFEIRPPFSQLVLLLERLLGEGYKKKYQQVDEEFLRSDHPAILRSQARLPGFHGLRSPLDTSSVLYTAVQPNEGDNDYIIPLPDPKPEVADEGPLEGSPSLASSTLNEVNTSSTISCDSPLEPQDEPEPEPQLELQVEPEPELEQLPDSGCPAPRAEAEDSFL
Tyrosine-protein kinase Fyn, sequence (P06241 whole entry): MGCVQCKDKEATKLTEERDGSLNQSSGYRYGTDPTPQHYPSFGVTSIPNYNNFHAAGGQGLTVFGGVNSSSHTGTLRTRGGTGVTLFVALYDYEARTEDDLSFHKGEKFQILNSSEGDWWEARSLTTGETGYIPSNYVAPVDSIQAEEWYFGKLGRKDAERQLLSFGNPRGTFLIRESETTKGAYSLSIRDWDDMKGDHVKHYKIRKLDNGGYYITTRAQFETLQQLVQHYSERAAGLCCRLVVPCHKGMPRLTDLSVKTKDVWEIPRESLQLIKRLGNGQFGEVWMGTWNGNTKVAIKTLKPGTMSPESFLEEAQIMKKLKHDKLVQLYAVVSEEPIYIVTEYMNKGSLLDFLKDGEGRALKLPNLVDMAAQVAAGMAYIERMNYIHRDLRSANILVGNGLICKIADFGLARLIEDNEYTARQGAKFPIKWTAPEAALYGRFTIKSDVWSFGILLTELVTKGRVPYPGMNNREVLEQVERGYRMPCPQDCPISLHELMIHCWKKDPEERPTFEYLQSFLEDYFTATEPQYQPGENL

Compound: CN1CCN(c2ccc(Nc3ncc4cc(C#N)c(=O)n(C5CCCC5)c4n3)cc2)CC1 [NARAZACICLIB]
- survival at 240 h [1]: 100%
- inhibition [2]: Active
- IC50 [3]: 26 nM
- IC50 [4]: 11.1 nM
- GI50 [5]: 1500 nM
- GI50 [6]: 1000 nM
- GI50 [7]: 2000 nM
- GI50 [8]: 750 nM
- GI50 [9]: 200 nM
- GI50 [10]: 100 nM
- GI50 [11]: 900 nM
- GI50 [12]: 50 nM
- IC50 [13]: 3.8 nM
